The target in data set [1] is T1, C3a anaphylatoxin chemotactic receptor (Homo sapiens, UniProt Q16581).
T1 sequence (Q16581 whole entry): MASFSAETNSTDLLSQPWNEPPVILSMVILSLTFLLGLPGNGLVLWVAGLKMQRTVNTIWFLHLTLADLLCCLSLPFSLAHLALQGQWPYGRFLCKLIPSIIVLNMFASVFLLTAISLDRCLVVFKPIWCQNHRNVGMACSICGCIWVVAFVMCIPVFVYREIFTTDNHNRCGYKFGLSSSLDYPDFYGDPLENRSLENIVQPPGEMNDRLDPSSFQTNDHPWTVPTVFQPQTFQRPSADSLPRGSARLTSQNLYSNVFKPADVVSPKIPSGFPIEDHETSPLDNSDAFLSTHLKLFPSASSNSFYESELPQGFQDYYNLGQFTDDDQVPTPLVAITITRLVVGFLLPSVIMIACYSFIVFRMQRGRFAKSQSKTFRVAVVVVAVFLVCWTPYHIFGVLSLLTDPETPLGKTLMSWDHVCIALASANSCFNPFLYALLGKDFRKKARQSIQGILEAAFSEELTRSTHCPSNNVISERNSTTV
The data set is described as follows: (§1) Displacement of [125I]C3a from human C3a receptor expressed in HMC1 cells co-expressing aequorin. It is filed as cell-based. In outline:
(§2)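 Scintillation proximity assay used wheat germ agglutinin beads and membranes from HMC-1 cells co-expressing Aequorin and human C3aR. Test compound was added at various concentrations with 0.02 nM ¹²⁵I-C3a in 50 mM Tris/2 mM MgCl₂/0.5% BSA. Non-specific binding was defined with 1 nM C3a. Plates were incubated 3 h at rt and read by scintillation counting. Values are means of three experiments.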

The nature of data set [2]: Oral bioavailability in rat at 1 mg/kg. It is filed as ADME, organism-based. To be noted: in vivo. In outline: (§3)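 Male rats received a single oral or iv dose of 1 mg/kg.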
In the next data set the test system is Hepatocyte. The data set is described as follows: Clearance in rat hepatocytes. It is filed as ADME, cell-based, Liver.
Data set [3] in a line: Clearance in rat microsomes. It is filed as ADME, Liver, Microsome.
Data set [4] in a line: Elimination half life in rat at 1 mg/kg, iv and 1 mg/kg, po. It is filed as ADME, organism-based. The conditions noted are these: in vivo. In outline:
as §3

Data set [5] in a line: Permeability across Caco-2 cells. The conditions noted are these: human, read-out: permeability. It is filed as ADME, cell-based.
In data set [6] the target is T1, C3a anaphylatoxin chemotactic receptor. In words: Antagonist activity at human C3a receptor expressed in HMC1 cells co-expressing aequorin. It is filed as functional, cell-based. In outline: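 Aequorin/human C3aR HMC-1 cells were loaded with coelenterazine for 2 h. They were then plated and pre-treated with compound dilutions for 1 h at 37 °C, 1% DMSO. C3a agonist was then injected at 5 nM final. Light emission was the read-out.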

The target is the same in data set [7]. In words: Agonist activity at human C3a receptor expressed in HMC1 cells co-expressing aequorin. It is filed as functional, cell-based. In outline: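 They were then diluted fourfold and held 1 h at 37 °C. Compound was injected at 1% DMSO final. Luminescence was recorded for 30 s right after injection. Maximal signal was set with 50 nM C3a.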
Data set [8] deals with T2, C3a anaphylatoxin chemotactic receptor (Homo sapiens) (UniProt Q16581).
T2 sequence (whole entry): T1 sequence (Q16581 whole entry)
Described as §1. It is filed as cell-based. In outline: as §2

The source made the active and inactive calls. The calls are words filed in the database; no cut-off is given here.

This note sets out measurements from ChEMBL document CHEMBL1148022, “Discovery of new C3aR ligands. Part 2: amino-piperidine derivatives” (Bioorg Med Chem Lett, 2007).

`O=C(NC1CCN(C(=O)CCc2cccnc2)CC1)C(c1ccccc1)C1CC=CC1` (stereo not drawn) showed an IC50 in [1] of 3160 nM.
The molecule `O=C(NC1CCN(C(=O)/C=C/c2cccnc2)CC1)C(c1ccccc1)C1CCCCC1` (stereo not drawn) gave a bioavailability in data set [2] of 7%. Also, the CL with Hepatocyte came out at 26 µL/min; in data set [3] it was 238 µL/min. Moreover, in data set [1], the concentration for half-maximal inhibition (IC50) is 1000 nM. This molecule also had a half-life in data set [4] of 18 min. Further, the Papp in data set [5] stood at 8.5 ×10⁻⁶ cm/s.
`O=C(NC1CCN(C(=O)CCc2ccccc2F)CC1)C(c1ccccc1)C1CCCCC1` (stereo not drawn) gave an IC50 in [1] of 2000 nM.
The molecule `Cc1cc(C)cc(C(C(=O)NC2CCN(C(=O)CCc3cccnc3)CC2)C2CCCCC2)c1` (stereo not drawn) had an IC50 in data set [1] of 126 nM.
`O=C(NC1CCN(C(=O)CCc2cccnc2)CC1)C(c1ccccc1)C1CCC(F)(F)CC1` (stereo not drawn) had a bioavailability in [2] of 2%. In data set [3], this molecule came in with a CL of 170 µL/min. In [1], the concentration for half-maximal inhibition (IC50) was 631 nM. Moreover, in data set [4], the half-life was 18 min. The Papp in [5] worked out at 16 ×10⁻⁶ cm/s.
Turning to `Cc1cccc(C(C(=O)NC2CCN(C(=O)CCc3cccnc3)CC2)C2CCCCC2)c1` (stereo not drawn), the IC50 in data set [1] is 79.4 nM.
As to `COc1ccc(C(C(=O)NC2CCN(C(=O)CCc3cccnc3)CC2)C2CCCCC2)cc1` (stereo not drawn), the IC50 in data set [1] was 631 nM.
The same measure, in the same setting: in the case of `O=C(NC1CCN(C(=O)CCc2cccnc2)CC1)C(c1ccc([N+](=O)[O-])cc1)C1CCCCC1` (stereo not drawn) it was 316 nM; in that of `O=C(NC1CCN(C(=O)CCc2cccnc2)CC1)C1c2ccccc2Cc2ccccc21`, 79400 nM; in that of `CC1(C)CCC(C(C(=O)NC2CCN(C(=O)CCc3cccnc3)CC2)c2ccccc2)CC1` (stereo not drawn), 1000 nM.
On the same count and under the same terms, in the case of `CC1(C)CC(C(C(=O)NC2CCN(C(=O)CCc3cccnc3)CC2)c2ccccc2)CC(C)(C)C1` (stereo not drawn) it was 63100 nM.
For `O=C(NC1CCN(C(=O)CCc2cccnc2)CC1)C(c1ccc(Cl)cc1)C1CCCCC1` (stereo not drawn), in data set [2], the bioavailability turned out to be 0%. Further, the results for the CL (in the data set with Hepatocyte; in [3]) were 28 µL/min and 500 µL/min, respectively. In [1], this molecule had a half-maximal inhibitory concentration (IC50) of 200 nM. Moreover, the half-life in data set [4] was 18 min. Further, the Papp in data set [5] stood at 10 ×10⁻⁶ cm/s.
Take `Cc1ccccc1C(C(=O)NC1CCN(C(=O)CCc2cccnc2)CC1)C1CCCCC1` (stereo not drawn): in data set [1], the IC50 was 2510 nM.
On to `O=C(NC1CCN(C(=O)CCc2cccnc2)CC1)C(c1ccccc1)C1CCCC1` (stereo not drawn), for which, in data set [1], the IC50 is 794 nM.
The same measure, in the same setting: as for `O=C(NC1CCN(C(=O)/C=C/c2ccccc2F)CC1)C(c1ccccc1)C1CCCCC1` (stereo not drawn), the figure is 12600 nM; as for `O=C(NC1CCN(C(=O)CCc2cccnc2)CC1)C(c1ccsc1)C1CCCCC1` (stereo not drawn), 200 nM.
Same read-out and setting: in the case of `Cc1ccc(C(C(=O)NC2CCN(C(=O)CCc3cccnc3)CC2)C2CCCCC2)cc1` (stereo not drawn) it was 794 nM.
For the molecule `O=C(NC1CCN(C(=O)CCc2cccnc2)CC1)C1c2cc(Cl)ccc2Oc2ccc(Cl)cc21`, the 50% inhibitory concentration (IC50) in data set [6] is 631 nM; in data set [1], 1580 nM.
In [2], `O=C(NC1CCN(C(=O)CCc2ccc(F)nc2)CC1)C(c1ccccc1)C1CCCCC1` (stereo not drawn) showed a bioavailability of 0%. In data set [3], this molecule yielded a CL of 782 µL/min. In data set [1], this molecule had an IC50 of 1260 nM. The molecule further showed a half-life in data set [4] of 18 min. Besides, the Papp in [5] was found to be 19 ×10⁻⁶ cm/s.
Regarding `O=C(NC1CCN(C(=O)CCc2cccnc2)CC1)C(C1CCCCC1)C1CCCCC1`, the bioavailability in data set [2] came to 6%. In data set [3], this molecule displayed a CL of 675 µL/min. Moreover, the IC50 in data set [1] is 1000 nM. In data set [4], this molecule gave a half-life of 12 min.
As for `O=C(NC1CCN(C(=O)CCc2cccnc2)CC1)C(c1ccc2ccccc2c1)C1CCCCC1` (stereo not drawn), the bioavailability in data set [2] worked out at 9%. Moreover, it took 1580 nM to reach a half-maximal effect in data set [7] (EC50). Besides, in data set [3], the CL stood at 585 µL/min. The molecule further showed an IC50 in data set [1] of 794 nM. The molecule also gave a half-life in data set [4] of 30 min.
For `COc1ncccc1CCC(=O)N1CCC(NC(=O)C(c2ccccc2)C2CCCCC2)CC1` (stereo not drawn), the half-inhibitory concentration (IC50) in data set [1] was 15800 nM.
On the same count and under the same terms, as for `O=C(NC1CCN(C(=O)Cc2cccc(F)c2F)CC1)C(c1ccccc1)C1CCCCC1` (stereo not drawn), the figure is 10000 nM.
In data set [2], `O=C(NC1CCN(C(=O)CCc2cccnc2)CC1)C(c1ccccc1)c1ccccc1` yielded a bioavailability of 5%. Moreover, the CL amounted to 21 µL/min with Hepatocyte and 500 µL/min in data set [3]. In addition, the IC50 in [6] was 3160 nM; in [1] it was 12600 nM. The same molecule gave a half-life in [4] of 6 min. Moreover, the Papp in data set [5] was 8.5 ×10⁻⁶ cm/s.
The molecule `O=C(NC1CCN(C(=O)CCc2cccnc2F)CC1)C(c1ccccc1)C1CCCCC1` (stereo not drawn) gave an EC50 in [7] of 200 nM. Further, the IC50 in data set [1] was 31.6 nM.
The molecule `O=C(NC1CCN(C(=O)CCc2cccnc2)CC1)/C(=C/C1CCCCC1)c1ccccc1` showed an IC50 in [1] of 25100 nM.
The same measure, in the same setting: in the case of `O=C(NC1CCN(C(=O)CCc2cccnc2)CC1)C(c1ccccc1)C1CCCCC1` (single isomer, unassigned; epimer B) it was 316 nM.
On to `O=C(NC1CCN(C(=O)CCc2ccncc2)CC1)C1c2cc(Cl)ccc2Oc2ccc(Cl)cc21`, for which the “Log IC50” value in [8] is “inactive”.
`O=C(NC1CCN(C(=O)CCc2cccnc2)CC1)C(CC1CCCCC1)c1ccccc1` (stereo not drawn): in data set [2], the bioavailability is 1%. The figures for the CL (in the data set on Hepatocyte; in data set [3]) were 44 µL/min and 500 µL/min, respectively. This molecule had an IC50 in [1] of 794 nM. In data set [4], the half-life is 42 min.
For `O=C(NC1CCN(C(=O)CCc2cccnc2)CC1)C(c1ccc(Cl)cc1)c1ccc(Cl)cc1`, the bioavailability in [2] was found to be 0%. This molecule also gave a CL in data set [3] of 175 µL/min. The molecule also gave an IC50 in [1] of 20000 nM. For the same molecule, the half-life in data set [4] is 24 min. Moreover, the Papp in [5] was 6.3 ×10⁻⁶ cm/s.
Turning to `O=C(NC1CCN(C(=O)CCc2ccccn2)CC1)C1c2cc(Cl)ccc2Oc2ccc(Cl)cc21`, in [8], the “Log IC50” value was “inactive”.
Take `O=C(NC1CCN(C(=O)CCc2cccnc2)CC1)C(c1ccc(F)cc1)C1CCCCC1` (stereo not drawn): in [1], the half-maximal inhibitory concentration (IC50) was 158 nM.
`O=C(NC1CCN(C(=O)CCc2cccnc2)CC1)C(c1ccccc1)C1CCCCC1` (stereo not drawn) had a bioavailability in data set [2] of 5%. Besides, the CL with Hepatocyte came to 33 µL/min; in data set [3], 500 µL/min. In [7], this molecule had an EC50 of 2000 nM. In data set [1], the IC50 is 794 nM. In addition, the half-life in data set [4] was 12 min. Moreover, the Papp in [5] turned out to be 12 ×10⁻⁶ cm/s.
`O=C(NC1CCN(C(=O)CCc2cccnc2)CC1)C(c1ccccc1)C1CCCCC1` (single isomer, unassigned; epimer A): in data set [1], the IC50 is 5010 nM.
`Cc1cncc(/C=C/C(=O)N2CCC(NC(=O)C(c3ccccc3)C3CCCCC3)CC2)c1` (stereo not drawn) came in with a bioavailability in data set [2] of 3%. Moreover, the CL with Hepatocyte was 21 µL/min; in data set [3] it was 175 µL/min. Besides, the IC50 in data set [1] is 50100 nM. In data set [4], the half-life is 18 min. In addition, the Papp in data set [5] came to 7.9 ×10⁻⁶ cm/s.
As for `O=C(NC1CCN(C(=O)CCc2cccnc2)CC1)C(c1cc(F)c(F)c(F)c1)C1CCCCC1` (stereo not drawn), the bioavailability in [2] was 0%. Besides, the CL in the data set on Hepatocyte came to 17 µL/min; in data set [3], 609 µL/min. The molecule also gave an EC50 in [7] of 794 nM. Also, in data set [1], the IC50 was 100 nM. In addition, the half-life in data set [4] was 18 min.
